Results: ChEMBL document CHEMBL4480390, “Cink4T, a quinazolinone-based dual inhibitor of Cdk4 and tubulin polymerization, identified via ligand-based virtual screening, for efficient anticancer therapy” (Eur J Med Chem, 2019)
The source made the active and inactive calls. The calls are words filed in the database; no cut-off is given here.

How the values were obtained:
[1] = biological target: Cyclin-dependent kinase 4/cyclin D1 (Homo sapiens) (UniProt P11802+P24385); test: Inhibition of recombinant human N-terminal GST-tagged CDK4 (S4 to E303 residues)/Cyclin D1 (Q4 to I295 residues) expressed in sf9 cells at 10 uM using RBCTF as substrate measured after 1 hr by ADP-glo luminescence assay relative to control
[2] = biological target: T1, Cytochrome P450 1A2 (Homo sapiens, UniProt P05177); test: Inhibition of recombinant human CYP1A2 expressed in baker's yeast-derived microsomes using 3-cyano-7-ethoxycoumarin as substrate by fluorescence assay; assay type: ADME
T1 sequence (P05177 whole entry): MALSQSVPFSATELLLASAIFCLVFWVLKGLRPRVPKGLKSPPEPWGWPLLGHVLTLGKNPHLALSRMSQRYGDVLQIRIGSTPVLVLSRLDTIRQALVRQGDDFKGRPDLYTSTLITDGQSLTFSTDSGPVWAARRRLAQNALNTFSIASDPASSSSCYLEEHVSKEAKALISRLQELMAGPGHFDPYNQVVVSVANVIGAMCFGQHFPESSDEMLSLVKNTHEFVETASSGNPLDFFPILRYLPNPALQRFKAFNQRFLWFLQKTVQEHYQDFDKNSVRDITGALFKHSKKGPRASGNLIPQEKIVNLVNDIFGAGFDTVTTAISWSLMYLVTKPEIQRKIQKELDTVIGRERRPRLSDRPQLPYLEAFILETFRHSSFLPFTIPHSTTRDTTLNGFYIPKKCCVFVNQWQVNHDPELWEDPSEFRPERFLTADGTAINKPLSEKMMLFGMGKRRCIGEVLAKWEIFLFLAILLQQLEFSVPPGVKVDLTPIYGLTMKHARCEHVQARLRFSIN

[3] = biological target: T2, Cytochrome P450 1A1 (Homo sapiens, UniProt P04798); test: Inhibition of recombinant human CYP1A1 expressed in baker's yeast-derived microsomes using 7-ethoxyresorufin as substrate by fluorescence assay; assay type: ADME
T2 sequence (P04798 whole entry): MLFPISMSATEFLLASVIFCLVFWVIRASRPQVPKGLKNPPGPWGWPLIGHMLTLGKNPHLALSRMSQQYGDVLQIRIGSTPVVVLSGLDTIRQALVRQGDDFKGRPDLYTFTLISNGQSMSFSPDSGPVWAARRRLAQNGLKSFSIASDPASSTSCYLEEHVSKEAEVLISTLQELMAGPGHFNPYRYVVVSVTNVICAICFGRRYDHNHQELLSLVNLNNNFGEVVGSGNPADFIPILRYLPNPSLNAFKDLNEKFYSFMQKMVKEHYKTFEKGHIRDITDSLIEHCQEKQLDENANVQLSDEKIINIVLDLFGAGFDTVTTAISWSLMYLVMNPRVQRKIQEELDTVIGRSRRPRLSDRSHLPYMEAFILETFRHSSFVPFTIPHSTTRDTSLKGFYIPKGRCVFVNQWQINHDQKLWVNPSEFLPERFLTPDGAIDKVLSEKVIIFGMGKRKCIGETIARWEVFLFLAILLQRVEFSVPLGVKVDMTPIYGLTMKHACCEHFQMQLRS

[4] = biological target: CDK9/cyclin T1 (Homo sapiens, UniProt P50750); test: Inhibition of N-terminal GST-HIS6 fusion protein tagged human full length CDK9 (M1 to F372 residues)/N-terminal HIS6-fused human Cyclin-T1 (M1 to K726 residues) expressed in Sf9 cells using RBCTF as substrate measured after 1 hr by ADP-glo luminescence assay
[5] = biological target: Cyclin-dependent kinase 1/cyclin B1 (Homo sapiens, UniProt P06493); test: Inhibition of recombinant human N-terminal GST/His6-tagged CDK1 (M1 to M297 residues)/CyclinB1 (M1 to V433 residues) expressed in Sf9 insect cells using RBCTF as substrate measured after 1 hr by ADP-glo luminescence assay
[6] = biological target: T3, Cytochrome P450 1B1 (Homo sapiens, UniProt Q16678); test: Inhibition of recombinant human CYP1B1 expressed in baker's yeast-derived microsomes using 7-ethoxyresorufin as substrate by fluorescence assay
T3 sequence (Q16678 whole entry): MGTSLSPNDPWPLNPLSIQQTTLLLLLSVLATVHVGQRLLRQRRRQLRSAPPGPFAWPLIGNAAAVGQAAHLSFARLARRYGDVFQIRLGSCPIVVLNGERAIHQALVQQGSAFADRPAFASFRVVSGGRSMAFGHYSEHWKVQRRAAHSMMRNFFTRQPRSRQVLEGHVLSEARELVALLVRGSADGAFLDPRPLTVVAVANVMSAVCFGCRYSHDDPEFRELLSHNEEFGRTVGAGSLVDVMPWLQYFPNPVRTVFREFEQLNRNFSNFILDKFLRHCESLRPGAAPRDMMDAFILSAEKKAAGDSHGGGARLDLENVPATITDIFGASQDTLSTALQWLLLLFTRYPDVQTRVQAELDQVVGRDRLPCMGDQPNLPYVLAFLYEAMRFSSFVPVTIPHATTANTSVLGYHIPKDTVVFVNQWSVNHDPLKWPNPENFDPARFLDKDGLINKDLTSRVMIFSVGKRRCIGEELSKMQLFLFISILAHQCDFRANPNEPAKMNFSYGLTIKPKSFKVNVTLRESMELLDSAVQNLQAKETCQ

[7] = tested on: T47D; test: cells; settings: Homo sapiens, 72 h
[8] = tested on: MDA-MB-468; test: cells; settings: Homo sapiens, MDA-MB-468, 72 h
[9] = biological target: Cyclin-dependent kinase 4/cyclin D1 (Homo sapiens, UniProt P11802); test: Inhibition of recombinant human N-terminal GST-tagged CDK4 (S4 to E303 residues)/Cyclin D1 (Q4 to I295 residues) expressed in sf9 cells using RBCTF as substrate measured after 1 hr by ADP-glo luminescence assay
Outline: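 ADP-Glo luminescence assay of Cdk4–cyclin D1 with RBCTF substrate, 200 ng enzyme, ATP 125 µM (2.5x working mix), Tris/MgCl2/BSA/DTT/MnCl2 buffer, 1 h at 21°C, then two 40-min reagent steps. IC50 from a four-parameter variable-slope sigmoidal fit of inhibition against concentration; mean ± SD from three independent experiments.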

[10] = biological target: Tubulin (Sus scrofa) (UniProt P02554+P02550); test: Inhibition of porcine tubulin polymerization at 5 uM incubated for 1 min by fluorescence based assay; assay type: protein assay
Outline: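 Compounds added from 10x stocks in duplicate and warmed at 37°C ≤1 min. Ice-cold tubulin pre-mix then added. Fluorescent reporter read at ex 360/em 460 nm for 60 min. Paclitaxel served as enhancer control, CaCl2 as inhibitor control.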

[11] = tested on: A549; test: cells; settings: Homo sapiens, A549, 72 h
[12] = biological target: CDK2/Cyclin A2 (Homo sapiens, UniProt P24941); test: Inhibition of human full length N-terminal GST-fused CDK2 (M1 to L298 residues)/human full length Cyclin-A2 (M1 to L432 residues) expressed in Sf9 cells using histone H1 as substrate measured after 1 hr by ADP-glo luminescence assay
[13] = tested on: Calu-1; test: cells; settings: Homo sapiens, Calu-1, 72 h
[14] = biological target: CDK6/cyclin D1 (Homo sapiens, UniProt Q00534); test: Inhibition of CDK6/cyclin D1 (unknown origin) using RBER-CHKtide as substrate measured after 1 hr by ADP-glo luminescence assay; assay type: protein-complex assay
Outline: (§1)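 ADP-Glo kinase assay with 200 ng Cdk-cyclin enzyme, ATP (125 µM in 2.5x mix) and 25 µg substrate (RBCTF or RBER-CHKtide, per Cdk). Buffer: Tris, MgCl2, BSA, DTT, MnCl2 cofactor, DMSO. Reaction 1 h at 21°C; ADP-Glo 40 min, then detection reagent 40 min. Luminescence read. IC50 by 4-parameter fit; three independent experiments.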

[15] = biological target: CDK9/cyclin T1 (Homo sapiens) (UniProt O60563+P50750); test: Inhibition of N-terminal GST-HIS6 fusion protein tagged human full length CDK9 (M1 to F372 residues)/N-terminal HIS6-fused human Cyclin-T1 (M1 to K726 residues) expressed in Sf9 cells at 10 uM using RBCTF as substrate measured after 1 hr by ADP-glo luminescence assay relative to control; outline: as §1

SMILES | inhibition [1] | other results
O=c1[nH]c(-c2ccc(Oc3ccc(F)cc3)cc2)nc2ccccc12 | 30% | –
O=c1[nH]c(-c2cccc(O)c2)nc2ccccc12 | -6% | –
COc1ccc(-c2nc3ccccc3c(=O)[nH]2)cc1O | 0% | –
O=c1[nH]c(-c2ccc(OCc3ccc(F)cc3F)cc2)nc2ccccc12 | 30% | –
COc1ccccc1NC(=O)COc1ccc(-c2nc3ccccc3c(=O)[nH]2)cc1OC | 89% | IC50 [2]: > 5 µM; IC50 [3]: > 5 µM; IC50 [4]: > 100 µM; IC50 [5]: > 50 µM; IC50 [6]: > 5 µM; EC50 [7]: 4 µM; EC50 [8]: > 50 µM; IC50 [9]: 1.5 µM; inhibition [10]: Active; EC50 [11]: 3 µM; IC50 [12]: > 50 µM; EC50 [13]: 6 µM; IC50 [14]: > 100 µM
COc1ccc(-c2nc3ccccc3c(=O)[nH]2)cc1OCc1ccc(F)cc1F | 45% | –
CCCCNC(=O)COc1ccc(-c2nc3ccccc3c(=O)[nH]2)cc1OC | 48% | –
COc1cc(-c2nc3ccccc3c(=O)[nH]2)ccc1OCc1ccc(F)cc1F | 36% | –
O=C(COc1ccc(-c2nc3ccccc3c(=O)[nH]2)cc1)Nc1cccc2ccccc12 | 5% | –
CS(=O)(=O)Oc1ccc(-c2nc3ccccc3c(=O)[nH]2)cc1 | 42% | –
COc1ccc(-c2nc3ccccc3c(=O)[nH]2)cc1Oc1ccc(F)cc1 | 46% | –
O=c1[nH]c(-c2ccc(O)cc2)nc2ccccc12 | 30% | –
CC(=O)c1c(C)c2cnc(Nc3ccc(N4CCNCC4)cn3)nc2n(C2CCCC2)c1=O | 95% | inhibition [15]: -4%
C#CCOc1ccc(-c2nc3ccccc3c(=O)[nH]2)cc1OC | 38% | –
COc1cc(-c2nc3ccccc3c(=O)[nH]2)ccc1Oc1ccc(Cl)cc1Cl | 55% | –
COc1ccc(-c2nc3ccccc3c(=O)[nH]2)cc1OCC(=O)NC1CCCCC1 | 76% | IC50 [2]: > 5 µM; IC50 [3]: > 5 µM; IC50 [4]: > 50 µM; IC50 [5]: > 50 µM; IC50 [6]: > 5 µM; EC50 [7]: 8.2 µM; EC50 [8]: > 50 µM; IC50 [9]: 3.8 µM; inhibition [10]: Active; EC50 [11]: 7.5 µM; IC50 [12]: > 100 µM; inhibition [15]: 8%; EC50 [13]: 9.8 µM; IC50 [14]: > 100 µM
Oc1nc(-c2cccnc2)nc2ccccc12 | 36% | –
O=c1[nH]c(-c2ccc(Br)cc2)nc2ccccc12 | 31% | –
COc1ccccc1NC(=O)COc1cc(-c2nc3ccccc3c(=O)[nH]2)ccc1OC | 21% | –
O=c1[nH]c(-c2ccc([N+](=O)[O-])cc2)nc2ccccc12 | 0% | –
O=C(COc1ccc(-c2nc3ccccc3c(=O)[nH]2)cc1)Nc1ccc2ccccc2c1 | 0% | –
COc1cc(-c2nc3ccccc3c(=O)[nH]2)ccc1OS(C)(=O)=O | 78% | EC50 [7]: 8 µM; EC50 [8]: > 50 µM; inhibition [10]: Active; EC50 [11]: 7 µM; IC50 [12]: > 100 µM; inhibition [15]: -5%; EC50 [13]: 9 µM
COc1cc(-c2nc3ccccc3c(=O)[nH]2)ccc1O | 39% | –
O=C(COc1ccc(-c2nc3ccccc3c(=O)[nH]2)cc1)NC1CCCCC1 | 20% | –

The next lines start with results.

inhibition [1] | SMILES | other results
20% | COc1ccc(-c2nc3ccccc3c(=O)[nH]2)cc1OCC(=O)Nc1ccccc1 | –
0% | O=C(COc1ccc(-c2nc3ccccc3c(=O)[nH]2)cc1O)Nc1ccc(Cl)cc1 | –
1% | COc1ccc(-c2nc3ccccc3c(=O)[nH]2)cc1OCC(=O)Nc1ccc([N+](=O)[O-])cc1 | –
41% | COc1ccc(-c2nc3ccccc3c(=O)[nH]2)cc1OCC(=O)Nc1ccccc1Cl | –
14% | COc1ccc(NC(=O)COc2cc(-c3nc4ccccc4c(=O)[nH]3)ccc2OC)cc1 | –
7% | COc1cc(-c2nc3ccccc3c(=O)[nH]2)ccc1OCC(=O)Nc1ccc(F)cc1 | –
5% | COc1cccc(NC(=O)COc2cc(-c3nc4ccccc4c(=O)[nH]3)ccc2OC)c1 | –
5% | Cc1ccc(NC(=O)COc2ccc(-c3nc4ccccc4c(=O)[nH]3)cc2)cc1 | –
3% | CCOc1ccc(NC(=O)COc2cc(-c3nc4ccccc4c(=O)[nH]3)ccc2OC)cc1 | –
0% | CCOc1ccc(NC(=O)COc2ccc(-c3nc4ccccc4c(=O)[nH]3)cc2OC)cc1 | –
45% | O=C(COc1ccc(-c2nc3ccccc3c(=O)[nH]2)cc1)Nc1ccccc1 | –
26% | O=C(COc1ccc(-c2nc3ccccc3c(=O)[nH]2)cc1)Nc1ccc([N+](=O)[O-])cc1 | –
41% | COc1ccc(NC(=O)COc2ccc(-c3nc4ccccc4c(=O)[nH]3)cc2OC)cc1 | –
16% | COc1cccc(NC(=O)COc2ccc(-c3nc4ccccc4c(=O)[nH]3)cc2OC)c1 | –
-5% | COc1ccc(-c2nc3ccccc3c(=O)[nH]2)cc1OCC(=O)Nc1ccccc1C | –
